From ChEMBL document CHEMBL1158351, “Studies on chemical structure modification and biology of a natural product, gambogic acid (I): Synthesis and biological evaluation of oxidized analogues of gambogic acid” (Eur J Med Chem, 2009) come the findings set out here.

What all share (type): functional, cell-based
For one test, the system named is A549. Description: Cytotoxicity against human A549 cells after 48 hrs by MTT assay. The conditions noted are these: A549, 48 h. Put shortly: (§1)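 Cells in RPMI-1640 with 10% heat-inactivated calf serum, penicillin/streptomycin, 5% CO2, 37 °C. Seeded at 5×10³ per well and exposed to six concentrations of 0.01–1000 for 48 h. Then 0.5% MTT for 4 h at 37 °C, formazan dissolved in DMSO, absorbance read at 570 nm. Inhibition calculated as (1 − treated/control absorbance)×100. IC50 is the concentration giving 50% inhibition; mean ± SD of three observations.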
(Formazan colour is commonly taken as a measure of viable cells.)

In another test the test system is SK-OV-3. The test is described as follows: Cytotoxicity against human SKOV3 cells after 48 hrs by MTT assay. The conditions noted are these: SK-OV-3, 48 h. Summed up:
as §1

The next test deals with BGC-823. Description: Cytotoxicity against human BGC823 cells after 48 hrs by MTT assay. Particulars: BGC-823, 48 h. Summed up:
as §1

In a further test the test system is Bel-7402. Description: Cytotoxicity against human Bel7402 cells after 48 hrs by MTT assay. Particulars: Bel-7402, 48 h. Put shortly:
as §1

The test system of another test is HT-29. Description: Cytotoxicity against human HT-29 cells after 48 hrs by MTT assay. Particulars: HT-29, 48 h. Summed up:
as §1

For `COC(=O)/C(C)=C\C[C@@]12OC(C)(C)[C@@H]3C[C@@H](C=C4C(=O)c5c(OC)c6c(c(CC7OC7(C)C)c5O[C@]431)O[C@](C)(CCC1OC1(C)C)C=C6)C2=O` (stereo not given in full), the half-maximal inhibitory concentration (IC50) was found to be 3.61 µM in the test with A549; 1.8 µM in the test with SK-OV-3; 3.21 µM with BGC-823; 1.66 µM with Bel-7402; 1.86 µM with HT-29.
For `COC(=O)/C(C)=C\C[C@@]12OC(C)(C)[C@@H]3C[C@@H](C=C4C(=O)c5c(OC)c6c(c(CC=C(C)C)c5O[C@]431)O[C@](C)(CC[C@@H](O)C(C)(C)O)C=C6)C2=O`, the IC50 in the test on A549, with SK-OV-3, with BGC-823, with Bel-7402 and with HT-29 was above 100 µM throughout.
Consider `COC(=O)/C(C)=C\C[C@@]12OC(C)(C)[C@@H]3C[C@@H](C=C4C(=O)c5c(OC)c6c(c(CC=C(C)C)c5O[C@]431)O[C@](C)(CCC1OC1(C)C)C=C6)C2=O` (stereo not given in full), for which the IC50 with A549 amounted to 1.48 µM; in the test with SK-OV-3 it was 0.64 µM; in the test on BGC-823, 0.75 µM; with Bel-7402 it was 1.4 µM; with HT-29, 2.19 µM.
Taken in the same sequence, the figures for `C/C(=C/C[C@@]12OC(C)(C)[C@@H]3C[C@@H](C=C4C(=O)c5c(O)c6c(c(C/C=C(\C)CO)c5O[C@]431)O[C@](C)(CC/C=C(\C)C=O)C=C6)C2=O)C(=O)O` were 20.5 µM, 1.84 µM, 6.75 µM, 15 µM and 2.08 µM.
The matching figures for `CC(C)=CCC[C@]1(C)C=Cc2c(O)c3c(c(CC=C(C)C)c2O1)O[C@]12C(=C[C@@H]4C[C@H]1C(C)(C)O[C@@]2(C/C=C(/C)C(=O)O)C4=O)C3=O` [GAMBOGIC ACID]: 5.81 µM, 3.06 µM, 4.51 µM, 3.31 µM and 5.61 µM.

One may read the IC50 as the concentration at which inhibition is half-maximal.
